Active and inactive are the calls of the source. The rule behind the calls is not given here.
How the values were obtained:
[1] = (§1) Antiproliferative activity against 5-FU resistant human HCT8 cells assessed as inhibition of cell proliferation at 1 uM after 72 hrs by MTT assay; format: functional; settings: HCT-8, 72 h, read-out: GI
Outline: (§2)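 Cells grown in DMEM with 10% FBS and exposed to compound at 1 µM for 72 h. Proliferation measured by MTT at 570 nm and expressed as % inhibition versus untreated cells. Mean ± SD of three independent experiments.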

[2] = test system: HCT-8; test: Induction of nitric oxide release in 5-FU resistant human HCT8 cells at 150 uM incubated for 150 mins after 150 mins of pre-treatment with 0.75 uM to 192 uM pepT1 substrate Gly-Sar by Griess assay; format: functional, cell-based
Outline: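 Cells pretreated with Gly-Sar (0.75–192 µM, nine levels) for 150 min, then given compound at 150 µM for 150 min. Intracellular nitrite in lysates measured with Griess reagent (10 min, 37 °C, 540 nm) against a sodium nitrite standard curve. Mean ± SD of three experiments.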

[3] = test system: HCT-8; test: Induction of apoptosis in human HCT8 cells incubated for 24 hrs by FITC-Annexin-V and propidium iodide staining based flow cytometry; format: functional, cell-based
[4] = test system: HCT-8; test: Inhibition of MRP1 protein expression in FU-resistant human HCT8 cells at 0.25 to 1 uM incubated for 24 hrs by Western blotting method; format: functional, cell-based
Outline: (§3)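 Cells (1 x 10^6) grown 24 h in 6 cm dishes, then exposed in duplicate for 24 h to 0.25, 0.5 or 1 µM compound, with or without PTIO. Lysates (20 µg/lane) were run on 7.5% SDS-PAGE, blotted to PVDF and blocked in 5% milk. HRP secondaries with ECL detection; bands quantified by densitometry against β-actin or GAPDH. Three separate experiments, mean ± SD.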

[5] = biological target: ATP-dependent translocase ABCB1 (Homo sapiens, UniProt P08183); test: Induction of nitrosylation of P-gp protein in FU-resistant human HCT8 cells at 0.25 to 1 uM incubated for 24 hrs by Western blotting method; format: cell-based; settings: hct-8, 24 h
Chain of ATP-dependent translocase ABCB1 (P08183 whole entry): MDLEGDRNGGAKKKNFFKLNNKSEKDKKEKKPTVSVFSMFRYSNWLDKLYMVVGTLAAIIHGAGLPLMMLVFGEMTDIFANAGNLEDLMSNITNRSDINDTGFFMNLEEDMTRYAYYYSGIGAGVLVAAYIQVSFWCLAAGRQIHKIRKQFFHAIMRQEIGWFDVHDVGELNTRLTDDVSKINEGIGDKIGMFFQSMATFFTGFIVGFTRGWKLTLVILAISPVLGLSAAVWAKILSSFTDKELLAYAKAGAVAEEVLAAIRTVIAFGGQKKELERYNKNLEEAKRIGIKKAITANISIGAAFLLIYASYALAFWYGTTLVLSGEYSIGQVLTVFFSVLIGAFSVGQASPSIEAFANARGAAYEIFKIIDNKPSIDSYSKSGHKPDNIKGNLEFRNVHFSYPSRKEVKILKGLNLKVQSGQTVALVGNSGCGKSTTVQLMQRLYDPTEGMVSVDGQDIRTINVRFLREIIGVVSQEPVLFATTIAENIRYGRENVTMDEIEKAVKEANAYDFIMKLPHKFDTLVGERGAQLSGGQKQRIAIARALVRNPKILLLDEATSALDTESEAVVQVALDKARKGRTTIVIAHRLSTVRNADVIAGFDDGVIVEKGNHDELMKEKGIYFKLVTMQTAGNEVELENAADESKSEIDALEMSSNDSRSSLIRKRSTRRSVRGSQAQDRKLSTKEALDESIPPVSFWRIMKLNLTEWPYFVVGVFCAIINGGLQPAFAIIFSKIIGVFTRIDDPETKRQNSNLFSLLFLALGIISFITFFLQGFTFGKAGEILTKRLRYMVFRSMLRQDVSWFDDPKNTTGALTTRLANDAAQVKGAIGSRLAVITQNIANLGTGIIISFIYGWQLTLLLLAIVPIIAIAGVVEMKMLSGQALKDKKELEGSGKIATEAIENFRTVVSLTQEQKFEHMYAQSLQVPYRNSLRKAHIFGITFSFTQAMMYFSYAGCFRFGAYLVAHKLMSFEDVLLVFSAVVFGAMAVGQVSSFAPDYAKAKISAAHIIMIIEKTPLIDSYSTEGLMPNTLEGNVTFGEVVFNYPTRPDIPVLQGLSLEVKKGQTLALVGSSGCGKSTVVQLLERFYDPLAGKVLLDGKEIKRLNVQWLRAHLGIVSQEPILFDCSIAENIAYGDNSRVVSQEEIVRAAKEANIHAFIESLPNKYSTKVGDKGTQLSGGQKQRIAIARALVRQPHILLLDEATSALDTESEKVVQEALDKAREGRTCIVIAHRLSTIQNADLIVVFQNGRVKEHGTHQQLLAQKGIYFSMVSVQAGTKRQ
Outline: (§4)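 HCT-8/5-FU cells (1 × 10^6) treated in duplicate for 24 h with 0.25, 0.5 or 1 µM test compound or 1 µM reference, with or without PTIO. Lysates immunoprecipitated overnight at 4 °C with anti-nitrotyrosine antibody on protein G beads. Eluates blotted with specific anti-Pgp, anti-MRP1 or anti-BCRP antibodies and quantified by densitometry. Mean ± SD of three experiments.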

[6] = biological target: T1, Broad substrate specificity ATP-binding cassette transporter ABCG2 (Homo sapiens, UniProt Q9UNQ0); test: Induction of nitrosylation of BCRP protein in FU-resistant human HCT8 cells at 0.25 to 1 uM incubated for 24 hrs by Western blotting method; format: cell-based; settings: hct-8, 24 h; outline: as §4
T1 sequence (Q9UNQ0 whole entry): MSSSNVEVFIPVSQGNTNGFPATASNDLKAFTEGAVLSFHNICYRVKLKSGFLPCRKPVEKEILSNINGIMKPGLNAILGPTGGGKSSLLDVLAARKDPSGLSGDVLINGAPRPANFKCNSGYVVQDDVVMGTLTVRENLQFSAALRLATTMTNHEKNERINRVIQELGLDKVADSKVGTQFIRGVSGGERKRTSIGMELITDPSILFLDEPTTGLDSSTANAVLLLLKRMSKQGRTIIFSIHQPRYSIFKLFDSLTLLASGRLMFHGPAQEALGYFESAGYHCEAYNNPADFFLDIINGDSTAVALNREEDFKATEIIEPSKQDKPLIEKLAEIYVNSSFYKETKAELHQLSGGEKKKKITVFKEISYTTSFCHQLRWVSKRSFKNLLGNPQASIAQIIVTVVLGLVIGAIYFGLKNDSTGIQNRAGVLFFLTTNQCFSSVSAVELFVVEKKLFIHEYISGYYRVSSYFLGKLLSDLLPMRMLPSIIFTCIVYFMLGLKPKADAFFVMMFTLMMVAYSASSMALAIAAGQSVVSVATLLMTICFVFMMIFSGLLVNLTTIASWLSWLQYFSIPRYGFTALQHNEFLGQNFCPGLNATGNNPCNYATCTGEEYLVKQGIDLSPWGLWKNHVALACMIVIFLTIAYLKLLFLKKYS

[7] = test system: Mus musculus; test: Toxicity in ICR mouse assessed as abnormality in eating behavior at 0.60 x 10^3 to 2.38 x 10^3 umol/kg administered as single dose via oral gavage measured up to 14 days post treatment; format: organism-based; settings: in vivo, 336 h
Outline: (§5)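 Adult ICR mice of either sex were randomised and given a single oral gavage dose of 500, 1000, 1500 or 2000 mg/kg in cremophor-EL/DMSO/PBS (1:1:8). Survival, behaviour, water and food intake, body weight and activity were monitored for up to 14 days. Body weights were taken on days 0, 7 and 14.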

[8] = test system: Mus musculus; test: Toxicity in ICR mouse assessed as abnormality in drinking behavior at 0.60 x 10^3 to 2.38 x 10^3 umol/kg administered as single dose via oral gavage measured up to 14 days post treatment; format: organism-based; settings: in vivo, 336 h; outline: as §5
[9] = test system: Mus musculus; test: Toxicity in ICR mouse assessed as general activity changes at 0.60 x 10^3 to 2.38 x 10^3 umol/kg administered as single dose via oral gavage measured up to 14 days post treatment; format: organism-based; settings: in vivo, 336 h; outline: as §5
[10] = test system: Mus musculus; test: Toxicity in nude BALB/c mouse xenografted with FU-resistant human HCT8 cells assessed as abnormal color changes in kidney at 17.8 to 35.7 umol/kg administered as via oral gavage daily for 21 days; format: organism-based, HCT-8; settings: in vivo, 504 h
Outline: (§6)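 Male BALB/c nude mice aged 6-8 weeks, implanted s.c. in the right flank with HCT-8/5-FU cells (2 × 10^6). Once tumors reached 180-200 mm3 (days 9-11), randomized to daily gavage for 21 days in cremophor-EL/DMSO/PBS (1:1:8), 0.2 mL. At the end, liver, kidney, lung and heart checked for size, colour and weight. n = 8 per group.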

[11] = test system: Mus musculus; test: Toxicity in nude BALB/c mouse xenografted with FU-resistant human HCT8 cells assessed as abnormal color changes in lung at 17.8 to 35.7 umol/kg administered as via oral gavage daily for 21 days; format: organism-based, HCT-8; settings: in vivo, 504 h; outline: as §6
[12] = test system: Mus musculus; test: Toxicity in nude BALB/c mouse xenografted with FU-resistant human HCT8 cells assessed as abnormal size changes in lung at 59.4 umol/kg administered as via oral gavage daily for 21 days; format: organism-based, HCT-8; settings: in vivo, 504 h; outline: as §6
[13] = test system: HCT-8; test: as §1; format: functional; outline: as §2
[14] = biological target: RAC-alpha serine/threonine-protein kinase (Homo sapiens) (UniProt P31749); test: Inhibition of AKT protein phosphorylation in FU-resistant human HCT8 cells at 1 uM incubated for 24 hrs by Western blotting method; format: cell-based; settings: HCT-8; outline: as §3
Chain of RAC-alpha serine/threonine-protein kinase (Homo sapiens) (P31749 whole entry): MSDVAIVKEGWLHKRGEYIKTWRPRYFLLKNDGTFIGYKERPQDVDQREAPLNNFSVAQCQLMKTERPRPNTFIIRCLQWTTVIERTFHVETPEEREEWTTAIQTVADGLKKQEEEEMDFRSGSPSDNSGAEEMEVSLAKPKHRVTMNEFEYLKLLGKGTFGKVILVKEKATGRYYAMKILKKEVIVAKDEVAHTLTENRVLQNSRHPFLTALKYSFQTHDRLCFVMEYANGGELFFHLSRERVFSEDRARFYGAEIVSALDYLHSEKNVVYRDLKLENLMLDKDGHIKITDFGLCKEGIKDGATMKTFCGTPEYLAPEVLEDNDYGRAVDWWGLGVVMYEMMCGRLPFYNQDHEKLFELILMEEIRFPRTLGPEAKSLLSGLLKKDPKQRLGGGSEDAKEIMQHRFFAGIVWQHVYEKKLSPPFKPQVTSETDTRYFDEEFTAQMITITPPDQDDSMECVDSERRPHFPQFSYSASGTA

[15] = test system: HCT-8; test: Inhibition of MRP1 protein expression in FU-resistant human HCT8 cells at 1 uM incubated for 24 hrs by Western blotting method; format: functional, cell-based; outline: as §3
[16] = test system: Mus musculus; test: Toxicity in nude BALB/c mouse xenografted with FU-resistant human HCT8 cells assessed as abnormal color changes in heart at 59.4 umol/kg administered as via oral gavage daily for 21 days; format: organism-based, HCT-8; settings: in vivo, 504 h; outline: as §6
[17] = test system: Mus musculus; test: Toxicity in nude BALB/c mouse xenografted with FU-resistant human HCT8 cells assessed as abnormal size changes in kidney at 59.4 umol/kg administered as via oral gavage daily for 21 days; format: organism-based, HCT-8; settings: in vivo, 504 h; outline: as §6

SMILES | inhibition of growth at 1 µM [1] [%] | Activity [2] | Activity [3] | inhibition [4] | Activity [5] | Activity [6] | Activity [7] | Activity [8] | Activity [9] | Activity [10] | Activity [11] | Activity [12] | growth inhibition (GI) [13] | inhibition [14] | inhibition [15] | Activity [16] | Activity [17]
CC1(C)CC[C@]2(C(=O)NCC(=O)OCC#CCOc3no[n+]([O-])c3S(=O)(=O)c3ccccc3)CC[C@]3(C)[C@H](C(=O)C=C4[C@@]5(C)C=C(C#N)C(=O)C(C)(C)[C@@H]5CC[C@]43C)[C@@H]2C1 | > 90 | inactive | Dose-dependent effect | Dose-dependent effect | Dose-dependent effect | Dose-dependent effect | Non-toxic | Non-toxic | Non-toxic | Non-toxic | Non-toxic |  |  |  |  |  | 
COC(=O)[C@]12CCC(C)(C)C[C@H]1[C@H]1C(=O)C=C3[C@@]4(C)C=C(C#N)C(=O)C(C)(C)[C@@H]4CC[C@@]3(C)[C@]1(C)CC2 [BARDOXOLONE METHYL] |  |  |  |  |  |  |  |  |  |  |  | Non-toxic | Active | Active | inactive | Non-toxic | Non-toxic
